The source of these data is ChEMBL document CHEMBL4699541, “Fragment based drug design and diversity-oriented synthesis of carboxylic acid isosteres” (Bioorg Med Chem, 2020).

Assay type in all cases: physicochemical
The nature of series [1]: Dissociation constant, pKa of compound in water by Sirius T3 apparatus based potentiometric titration analysis.
The nature of series [2]: Dissociation constant, pKa of compound measured under acidic conditions by Sirius T3 apparatus based potentiometric titration analysis.
Series [3] can be described thus: Octanol/water partition coefficient, logP of compound by Sirius T3 apparatus based potentiometric titration analysis. In short, it runs like this:
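Measured by potentiometric (pH-metric) titration in an immiscible octanol–water biphasic system on a Sirius T3. Run at 25 °C at constant ionic strength (0.15 M KCl), using the pKa values determined earlier on the same instrument. Samples came from 50 mM DMSO stocks.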

Series [4] in a line: Distribution coefficient, logD of compound at pH 3 by Sirius T3 apparatus based potentiometric titration analysis. Particulars: octanol/water.
Series [5] can be described thus: Distribution coefficient, logD of compound at pH 8 by Sirius T3 apparatus based potentiometric titration analysis. Particulars: octanol/water.
Series [6] can be described thus: Dissociation constant, pKa of compound in DMSO by Sirius T3 apparatus based potentiometric titration analysis.

Regarding `Cc1cccc(C/C(N)=N/O)c1`, the pKa in series [1] is greater than 12; in series [2], 5.27.

The logP is a log measure of how a compound divides between an organic and an aqueous phase. The low end stands for a more hydrophilic compound, the high end for a more lipophilic compound. A word on the logD: it is lipophilicity at a set pH, counting ionised and neutral species. Higher therefore signals a more lipophilic compound. In series [3], `Cc1cccc(CC(=O)O)c1` showed a lipophilicity (logP) of 1.98. Further, the logD in series [4] was 1.35; in series [5], -0.7. Further, the pKa in series [1] was found to be 4.13.

With `Cc1cccc(-c2noc(O)n2)c1`, in series [3], the lipophilicity (logP) stood at 1.14. Moreover, the log distribution coefficient (logD) was 0.8 in series [4] and -1.11 in series [5]. Further, the pKa in series [1] was 5.12.

Regarding `Cc1cccc(Cc2noc(S)n2)c1`, in series [3], the log partition coefficient (logP) was 2.39. Further, the logD in series [4] is 1.42; in series [5], -0.7. In addition, in series [6], the pKa is 3.19.

In series [3], `Cc1cccc(CC(=O)NS(C)(=O)=O)c1` came in with a log partition coefficient (logP) of 0.97. Further, the pH-dependent lipophilicity (logD) in series [4] was 0.44; in series [5], -1.58. Also, the pKa in series [6] is 4.63.

`Cc1cccc(-c2nnn[nH]2)c1` showed a logP in series [3] of 1.75. For the same molecule, the pH-dependent lipophilicity (logD) in series [4] is 1.1; in series [5], -0.95. Further, the pKa in series [6] stood at 4.07.

The molecule `Cc1cccc(Cc2noc(O)n2)c1` gave a logP in series [3] of 1.63. Also, the results for the pH-dependent lipophilicity (logD) in series [4] and in series [5] were 1.39 and -0.42, respectively. Moreover, the pKa in series [1] was found to be 5.59.

`Cc1cccc(C(N)=O)c1` yielded a pKa in series [1] greater than 12.

Turning to `Cc1cccc(Cc2nsc(O)n2)c1`, in series [3], the logP was determined as 2.15. The log distribution coefficient (logD) in series [4] is 2.02; in series [5], 0.42. Moreover, the pKa in series [6] was found to be 6.35.

With `Cc1cccc(CC(N)=O)c1`, in series [1], the pKa was greater than 12.

As for `Cc1cccc(-c2noc(S)n2)c1`, in series [3], the logP came to 2.65. The figures for the logD in series [4] and in series [5] were 1.44 and -0.7, respectively. Also, in series [6], the pKa was determined as 2.64.

Consider `Cc1cccc(/C(N)=N/O)c1`, for which the values for the pKa in series [1] and in series [2] were greater than 12 and 4.97, respectively.

`Cc1cccc(C(=O)O)c1` yielded a pKa in series [1] of 3.99.

With `Cc1cccc(Cc2nnn[nH]2)c1`, in series [3], the logP worked out at 1.51. The log distribution coefficient (logD) in series [4] was 1.07; in series [5], -0.96. For the same molecule, the pKa in series [6] was determined as 4.73.

`Cc1cccc(-c2nsc(O)n2)c1` displayed a logP in series [3] of 2.22. Besides, the values for the logD in series [4] and in series [5] were 2.04 and 0.34, respectively. In series [6], this molecule yielded a pKa of 5.99.

Consider `Cc1cccc(C2=C(O)COC2=O)c1`, for which, in series [3], the lipophilicity (logP) came out at 2.32. For the same molecule, the log distribution coefficient (logD) is 1.26 in series [4] and -0.87 in series [5]. Further, the pKa in series [6] is 2.95.
